Data as given in publication PMC3165084 (Leukemia, 2011).
“And” between values parts separate entries of the source, which are not always exact repeats. Identical values can stand only once. Marks after values point to notes of the source that are not given here.

What was measured:
Assay type in all cases: in vivo, human
[1] = tested on: patients with acute myeloid leukemia (AML); assay: Phase 1 dose escalation, week-on week-off oral tipifarnib: toxicity, DLT and MTD
Summary of the method: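 Adult patients with AML (M3 excluded) received oral test compound twice daily on days 1–7 and 15–21 of 28-day cycles in 3+3 cohorts. AEs were graded by NCI CTCAE v3.0 from clinic review and patient diaries. DLT was any possibly drug-related […] nonhematologic toxicity (excluding palliated GI events and corrected electrolytes), or non-reversible grade 4 hematologic toxicity without blasts. MTD was ≤1 of 6 with DLT in cycle 1.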

[2] = tested on: acute myeloid leukemia (AML); assay: Phase 1 dose escalation: clinical response
Summary of the method: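 Bone marrow aspiration and biopsy were done within two weeks before therapy and repeated on days 26–28 of each 28-day cycle. Blood counts were taken at least weekly. Response was scored by International Working Group criteria. Intra-patient escalation was allowed if no CR after cycle 1. Patients without PR or clinical improvement after 6 cycles were deemed treatment failures.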

[3] = Plasma pharmacokinetics of tipifarnib, LCMS/MS, non-compartmental analysis
[4] = 1200 mg bid, Subsequent courses
[5] = AUC12h Day 5 / AUC12h Day 1, 1400 mg bid
[6] = Day 1, 1200 mg, plasma, individual subjects 4-10
[7] = Day 1, 1400 mg, plasma, individual subjects 1-3

## Cn1cncc1[C@@](N)(c1ccc(Cl)cc1)c1ccc2c(c1)c(-c1cccc(Cl)c1)cc(=O)n2C [tipifarnib, Tipifarnib]
[1]; 400 mg bid
  # DLTs: 1
  DLT descriptions: hepatic
[1]; 1200 mg bid
  # DLTs: 1
  DLT descriptions: renal
[1]; 1200 mg bid, Course 1
  ALT, SGPT toxicity, Grade 2: 2
  Anorexia, Grade 2: 2
  Bilirubin toxicity, Grade 2: 2
  Creatinine toxicity, Grade 2: 2
  Creatinine toxicity, Grade 3: 1
  Dehydration, Grade 2: 1
  Fatigue, Grade 2: 3
  Hypoalbuminemia, Grade 2: 2
  Nausea, Grade 2: 1
  Nausea, Grade 3: 1
  Rash / desquamination, Grade 2: 1
  Vomiting, Grade 2: 2
[1]; [4]
  ALT, SGPT toxicity, Grade 3: 1
  AST, SGOT toxicity, Grade 2: 1
  Anorexia, Grade 2: 1
  Ataxia, Grade 3: 1
  Bilirubin toxicity, Grade 2: 1
  Constipation, Grade 2: 1
  Creatinine toxicity, Grade 2: 3
  Fatigue, Grade 3: 2
  Febrile neutropenia, Grade 3: 1
  Hyperglycemia, Grade 2: 2
  Hypoalbuminemia, Grade 2: 2
  Nausea, Grade 2: 2
  Restless leg syndrome, Grade 2: 1
  Syncope (fainting), Grade 3: 1
  Vomiting, Grade 2: 2
  Weight loss, Grade 2: 1
[1]; 1400 mg bid
  # DLTs: 2
  DLT descriptions: renal
[1]; 1600 mg bid
  # DLTs: 2 ^*
  DLT descriptions: hepatic, renal ^*
[1]; oral twice daily, days 1–7 and 15–21 of each 28-day cycle, first-cycle DLT
  maximum tolerated dose (MTD): 1200 mg bid
[2]; 800 mg bid
  Responses: 1 CMML patient cleared leukemic blasts
[2]; 800 mg bid, one patient, over 3 cycles
  marrow blasts, change: from 36% to 10%
[2]; 1000 mg bid
  Responses: 1 CR went to transplant
[2]; 1200 mg bid
  Responses: 2 CRs, 1 marrow response (from 50%-7% blasts)
[2]; 1200 mg bid, individual CR patients
  duration of CR: one month
[2]; 1400 mg bid
  Responses: minor responses
[2]; 1400 mg bid, two patients
  decrease of bone marrow blasts: ≥ 50%
[2]; all dose levels, 44 patients, 1000 mg and 1200 mg bid
  complete remissions (CR) seen: 3
[2]; expansion group, 7 patients at MTD 1200 mg bid
  complete responses in expansion group: no complete responses
[2]; lower dose levels (below 1000 mg bid)
  formal responses: No formal responses
[3]; AUC12h Day 5 / AUC12h Day 1, 1200 mg bid
  Accumulation Index, median: 1.2 and 1.23
[3]; AUC12h Day 5 / AUC12h Day 1, 1200 mg bid, individual subjects 4-10
  Accumulation Index: 1.23 and 0.91 and 2.40 and 1.55
[3]; [5]
  Accumulation Index, high: 1.37
  Accumulation Index, low: 0.97
  Accumulation Index, median: 1.17
[3]; AUC12h Day 5 / AUC12h Day 1, 1400 mg bid, individual subjects 1-3
  Accumulation Index: 1.37 and 0.97
[3]; Day 1, 1200 mg, plasma
  Cmin, high: 402 µg/L
  Cmin, low: 82 µg/L
  Cmin, median: 166 µg/L
[3]; [6]
  AUC12h: 3.905 µg·h/mL
  Cmax: 804 µg/L and 1180 µg/L and 479 µg/L and 2300 µg/L
  Cmin: 132 µg/L and 339 µg/L and 166 µg/L and 82 µg/L and 402 µg/L
  Tmax: 3.0 h
[3]; Day 1, 1400 mg, plasma
  Cmin, low: 145 µg/L
  Cmin, median: 237 µg/L
[3]; [7]
  Cmin: 329 µg/L and 145 µg/L
  Tmax: 3.2 h
[3]; Day 5, 1200 mg bid, plasma, individual subjects 4-10
  AUC12h: 4.815 µg·h/mL and 7.001 µg·h/mL and 7.787 µg·h/mL and 9.221 µg·h/mL
